Drawing on ChEMBL document CHEMBL4699407, “Isoquinoline thiosemicarbazone displays potent anticancer activity with in vivo efficacy against aggressive leukemias” (RSC Med Chem, 2020), this text covers Activity, IC90 and IC50 for one compound.

Activity calls are given as the source filed them. The rule behind the calls is not given here.

Series [1] deals with MIA PaCa-2. Kind of series: Induction of DNA damage in human MIA PaCa-2 cells assessed as decrease in dATP level at 25 nM in presence of Cu2+ incubated for 48 hrs by LC-MS/MS analysis. In kind it is functional, cell-based. The method, boiled down:
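Cells in DMEM or RPMI with 10% FBS, 37 °C, 5% CO2. Treated with 25 nM compound plus 20 μM Cu(II) for 48 h. Nucleotide pools quantified by LC-MS/MS with multiple reaction monitoring. Cells were in glucose-free DMEM with 10% dialyzed FBS and 11 mM [U-13C6]glucose for 48 h, and glucose-labeled pools were compared. Mean ± SD, n = 3, two-way ANOVA with Bonferroni correction.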

Series [2] has as its system MIA PaCa-2. The series can be described thus: Induction of apoptosis in human MIA PaCa-2 cells assessed as increase in early apoptotic cells at 25 nM incubated for 72 hrs by annexin V and propidium iodide staining based flow cytometry analysis relative to control. The format is functional. In outline:
(§1)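 Cells given 25 nM compound with or without 20 μM Cu(II) and/or the ATR inhibitor VE-822 at 250 nM for 72 h. Stained with annexin V-FITC and propidium iodide, then analysed on a five-laser flow cytometer to score viable, early apoptotic, late apoptotic and necrotic fractions against vehicle.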

Series [3] concerns MIA PaCa-2. The series can be described thus: Induction of DNA damage in human MIA PaCa-2 cells assessed as decrease in ATP level at 25 nM in presence of Cu2+ incubated for 48 hrs by LC-MS/MS analysis. In kind it is functional, cell-based. In outline:
(§2)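 MIAPACA2 cells were given 25 nM compound plus 20 μM Cu(II) for 48 h in glucose-free DMEM with 10% dialyzed FBS and 11 mM [U-13C6]glucose. Nucleotide pools were quantified by LC-MS/MS with multiple reaction monitoring. Mean ± SD, n = 3, two-way ANOVA with Bonferroni correction.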

The next series deals with 143B. The series can be described thus: Cytotoxicity against human 143-BTK cells assessed as reduction in cell viability at 25 to 100 nM incubated for 48 hrs by trypan blue assay. The conditions noted are these: dose nM 25-100, time 48.0 hrs. In kind it is functional, cell-based. The method, boiled down:
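143 BTK parental (WT) and ρ0 cells were exposed to the indicated compound concentrations plus 20 μM Cu(II) for 48 h. Viable cells were counted by trypan blue staining on a Vi-Cell counter. Mean ± SD, n = 2, Student t-test.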

The subject of series [4] is MIA PaCa-2. The series can be described thus: Cytotoxicity against human MIA PaCa2 cells assessed as reduction in cell viability at 25 nM in presence of Fe2+ incubated for 72 hrs by cell titer-glo luminescent cell viability assay. The format is functional, cell-based. In outline: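 MIAPACA2 cells were exposed to compound for 72 h with 20 μM Fe(II) or Zn(II) supplement. Proliferation was read by CellTiter-Glo ATP luminescence.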
On the technique in general: In ATP-based viability assays light output follows the ATP content of the culture.

Series [5] deals with MIA PaCa-2. Kind of series: Induction of DNA damage in human MIA PaCa-2 cells assessed as increase in CHEK1 phosphorylation at 10 nM in presence of Cu2+ incubated for 48 hrs by immunoblot assay. The format is functional, cell-based. In outline:
(§3)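 Treated with 10 nM compound plus 20 μM Cu(II). Lysed in RIPA buffer with protease and phosphatase inhibitors, then sonicated and centrifuged at 20 000g, 4 °C. Protein measured by micro BCA, and equal amounts run on bis-tris gels. Primary antibodies in 5% BSA/TBST; HRP-linked anti-rabbit or anti-mouse secondaries at 1:2500. Chemiluminescent detection on film; representative blot.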

For series [6], the system named is MIA PaCa-2. The series can be described thus: Cytotoxicity against human MIA PaCa2 cells assessed as reduction in cell viability in presence of Cu2+ incubated for 72 hrs by cell titer-glo luminescent cell viability assay. In kind it is functional, cell-based. The settings on record: MIA PaCa-2, 72 h. In outline: (§4)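 Cells were grown in DMEM or RPMI with 10% FBS, without antibiotics, at 37 °C, 20% O2, 5% CO2. Adherent lines were seeded at 500 cells/well. Serially diluted compound was given with 20 μM Cu(II) (CuCl2) for 72 h; leukemia models received pre-formed 1:1 copper complex. ATP was read by CellTiter-Glo luminescence. IC50 is relative to DMSO-treated cells.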

The subject of series [7] is MIA PaCa-2. Kind of series: Induction of apoptosis in human MIA PaCa-2 cells assessed as increase in necrotic cells at 25 nM incubated for 72 hrs by annexin V and propidium iodide staining based flow cytometry analysis relative to control. In kind it is functional. In outline:
as §1
(In general: A flow cytometer gives signals particle by particle.)

For series [8], the system named is MIA PaCa-2. The series can be described thus: Induction of apoptosis in human MIA PaCa-2 cells assessed as increase in late apoptotic cells at 25 nM in presence of Cu2+ and ATRi incubated for 72 hrs by annexin V and propidium iodide staining based flow cytometry analysis relative to control. In kind it is functional. In outline:
as §1

The next series has as its system SW1990. Kind of series: Cytotoxicity against human SW1990 cells assessed as reduction in cell viability in presence of Cu2+ incubated for 72 hrs by cell titer-glo luminescent cell viability assay. The settings on record: SW1990, 72 h. In kind it is functional, cell-based. The method, boiled down: as §4
The subject of series [9] is MIA PaCa-2. Kind of series: Induction of apoptosis in human MIA PaCa-2 cells assessed as increase in late apoptotic cells at 25 nM in presence of ATRi incubated for 72 hrs by annexin V and propidium iodide staining based flow cytometry analysis relative to control. The format is functional. In outline: as §1
A short description of series [10]: Cytotoxicity against human HPDE cells assessed as reduction in cell viability in presence of Cu2+ incubated for 72 hrs by cell titer-glo luminescent cell viability assay. In kind it is cell-based. The method, boiled down:
as §4

For series [11], the system named is MIA PaCa-2. Kind of series: Induction of apoptosis in human MIA PaCa-2 cells assessed as increase in early apoptotic cells at 25 nM in presence of ATRi incubated for 72 hrs by annexin V and propidium iodide staining based flow cytometry analysis relative to control. The format is functional. In outline: as §1
Series [12] can be described thus: Cytotoxicity against human A13A cells assessed as reduction in cell viability in presence of Cu2+ incubated for 72 hrs by cell titer-glo luminescent cell viability assay. The format is functional, cell-based. In outline:
as §4

For series [13], the system named is MIA PaCa-2. The series can be described thus: Induction of DNA damage in human MIA PaCa-2 cells assessed as decrease in TTP level at 25 nM in presence of Cu2+ incubated for 48 hrs by LC-MS/MS analysis. In kind it is functional, cell-based. The method, boiled down: as §2
Series [14] concerns MIA PaCa-2. The series can be described thus: Induction of DNA damage in human MIA PaCa-2 cells assessed as increase in CHEK2 phosphorylation at 10 nM in presence of Cu2+ incubated for 48 hrs by immunoblot assay. The format is functional, cell-based. In outline: as §3
(In general: A western blot detects proteins with antibodies after separation by electrophoresis.)

For another series, the system named is PANC-1. Kind of series: Cytotoxicity against human PANC-1 cells assessed as reduction in cell viability in presence of Cu2+ incubated for 72 hrs by cell titer-glo luminescent cell viability assay. In kind it is functional, cell-based. The settings on record: PANC-1, 72 h. The method, boiled down:
as §4

For series [15], the system named is MIA PaCa-2. The series can be described thus: Induction of apoptosis in human MIA PaCa-2 cells assessed as increase in early apoptotic cells at 25 nM in presence of Cu2+ incubated for 72 hrs by annexin V and propidium iodide staining based flow cytometry analysis relative to control. The format is functional. In outline: as §1
Another series deals with YAPC. Kind of series: Cytotoxicity against human YAPC cells assessed as reduction in cell viability in presence of Cu2+ incubated for 72 hrs by cell titer-glo luminescent cell viability assay. In kind it is functional, cell-based. The method, boiled down: as §4
In another series the test system is HPAF-II. Kind of series: Cytotoxicity against human HPAF-II cells assessed as reduction in cell viability in presence of Cu2+ incubated for 72 hrs by cell titer-glo luminescent cell viability assay. In kind it is functional, cell-based. The method, boiled down:
as §4

Series [16] deals with MIA PaCa-2. The series can be described thus: Induction of apoptosis in human MIA PaCa-2 cells assessed as decrease in viable cells at 25 nM incubated for 72 hrs by annexin V and propidium iodide staining based flow cytometry analysis relative to control. In kind it is functional. The method, boiled down:
as §1

The subject of series [17] is MIA PaCa-2. Kind of series: Induction of apoptosis in human MIA PaCa-2 cells assessed as increase in early apoptotic cells at 25 nM in presence of Cu2+ and ATRi incubated for 72 hrs by annexin V and propidium iodide staining based flow cytometry analysis relative to control. The format is functional. The method, boiled down: as §1
A further series concerns MOLT-4. The series can be described thus: Cytotoxicity against human MOLT-4 cells assessed as reduction in cell viability in presence of Cu2+ incubated for 72 hrs by cell titer-glo luminescent cell viability assay. The format is functional, cell-based. The settings on record: MOLT-4, 72 h. The method, boiled down:
as §4

As for `CN(C)C(=S)NN=Cc1nccc2cc(F)ccc12`, the outcome in the series on MIA PaCa-2 [1], in the series on MIA PaCa-2 [3] and in the series with MIA PaCa-2 [13] was inactive. The Activity was 1.85% in the series on MIA PaCa-2 [2]; 2.49% in the series on MIA PaCa-2 [7]; 42.7% in the series with MIA PaCa-2 [8]; 18.8% in the series with MIA PaCa-2 [9]; “Non-Toxic” in series [10]; 9.11% with MIA PaCa-2 [11]. For the same compound, the Activity with MIA PaCa-2 [15] came to 13.9%; with MIA PaCa-2 [16], 94.9%; with MIA PaCa-2 [17], 24.8%. Also, the outcome in the series with 143B, in the series with MIA PaCa-2 [4], with MIA PaCa-2 [5] and with MIA PaCa-2 [14] was Active. Besides, in the series with MIA PaCa-2 [6], the IC90 came to 21.6 nM. Also, the IC50 (with SW1990; in series [12]; in the series with PANC-1; with YAPC; in the series on HPAF-II; in the series with MOLT-4) was 1 nM throughout.

The IC90 is the concentration at which the effect reaches the 90% level. As a reminder, the IC50 is the midpoint of a concentration-inhibition curve.
